Measurements: ChEMBL document CHEMBL5154645, “Potent Anti-SARS-CoV-2 Activity by the Natural Product Gallinamide A and Analogues via Inhibition of Cathepsin L” (J Med Chem, 2022)
Active and inactive are the calls of the source. The calls are words filed in the database; no cut-off is given here.

How the values were obtained:
[1] = target: T1, Procathepsin L (Homo sapiens, UniProt P07711); assay: Inhibition of human recombinant Cathepsin L assessed as Kinact using Z-FR-AMC as substrate inubated for 30 mins by fluorometric assay
Summary of the method: (§1)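 Human CatL, human CatB or mouse CatL at 1 nM, at 25 °C in pH 5.5 Na acetate/DTT/EDTA/NaCl buffer. Reactions held 40 μM Z-FR-AMC and 555.56 to 0.01 nM compound, in quadruplicate. Product formation was measured at 6 min intervals for 1 h and normalized to DMSO wells. kobs came from inactivation curves. kinact and KIapp were obtained by nonlinear regression of kobs = kinact[I]/(KIapp + [I]); their ratio was then calculated.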
Target sequence in this assay (P07711 114-333 limits assumed): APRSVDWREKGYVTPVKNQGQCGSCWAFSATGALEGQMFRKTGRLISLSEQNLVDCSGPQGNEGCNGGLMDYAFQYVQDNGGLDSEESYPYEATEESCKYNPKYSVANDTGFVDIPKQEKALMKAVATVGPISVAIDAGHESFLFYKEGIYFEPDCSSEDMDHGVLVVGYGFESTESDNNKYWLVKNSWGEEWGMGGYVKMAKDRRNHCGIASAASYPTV

[2] = target: T2, Cathepsin K (Homo sapiens, UniProt P43235); assay: Inhibition of human recombinant Cathepsin K assessed remaining activity using Z-FR-AMC as substrate incubated for 30 mins by fluorometric assay
T2 sequence (P43235 whole entry): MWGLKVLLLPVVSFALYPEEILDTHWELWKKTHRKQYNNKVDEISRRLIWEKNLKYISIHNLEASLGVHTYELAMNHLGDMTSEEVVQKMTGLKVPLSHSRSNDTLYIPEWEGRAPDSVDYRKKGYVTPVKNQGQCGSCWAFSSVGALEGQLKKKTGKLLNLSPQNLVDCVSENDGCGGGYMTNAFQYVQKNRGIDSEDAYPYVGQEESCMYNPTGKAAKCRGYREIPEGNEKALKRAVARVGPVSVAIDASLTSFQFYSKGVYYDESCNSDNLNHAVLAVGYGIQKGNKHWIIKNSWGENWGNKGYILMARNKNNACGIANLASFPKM
Summary of the method: (§2)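 Recombinant human cathepsins: L, B, V and K at 1.11 nM, S at 4.44 nM. Each was preincubated 30 min at 25 °C with 3333 to 0.006 nM compound. Z-FR-AMC was added at 40 μM final. AMC release rate over 0–30 min was compared with DMSO (ex/em 360/460). IC50 from four technical replicates.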

[3] = target: T3, Cathepsin L2 (Homo sapiens, UniProt O60911); assay: Inhibition of human recombinant Cathepsin V assessed remaining activity using Z-FR-AMC as substrate incubated for 30 mins by fluorometric assay; summary of the method: as §2
T3 sequence (O60911 whole entry): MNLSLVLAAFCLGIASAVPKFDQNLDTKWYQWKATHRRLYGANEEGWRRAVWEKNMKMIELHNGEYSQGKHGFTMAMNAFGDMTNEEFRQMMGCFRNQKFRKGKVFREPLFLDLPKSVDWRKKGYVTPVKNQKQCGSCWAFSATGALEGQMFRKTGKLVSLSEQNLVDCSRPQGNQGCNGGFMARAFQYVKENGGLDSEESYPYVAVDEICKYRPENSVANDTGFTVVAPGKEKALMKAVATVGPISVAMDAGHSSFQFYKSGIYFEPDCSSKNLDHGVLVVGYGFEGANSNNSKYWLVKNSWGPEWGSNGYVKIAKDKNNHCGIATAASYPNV

[4] = target: Cathepsin S (Homo sapiens, UniProt P25774); assay: Inhibition of human recombinant Cathepsin S assessed remaining activity using Z-FR-AMC as substrate incubated for 30 mins by fluorometric assay; summary of the method: as §2
[5] = system: SARS-CoV-2; assay: Antiviral activity against SARS-CoV-2 infected in African green monkey Vero E6 cells assessed as inhibition of viral infection pre incubated for 30 minutes followed by viral infection and measured after 72 hrs by Nucblue dye based fluorometric analysis; format: functional, organism-based; settings: Severe acute respiratory syndrome coronavirus 2, Vero C1008
[6] = target: T4, Procathepsin L (Mus musculus) (UniProt P06797); assay: Inhibition of mouse Cathepsin L assessed as Kinact using Z-FR-AMC as substrate inubated for 30 mins by fluorometric assay; summary of the method: as §1
T4 sequence (whole entry): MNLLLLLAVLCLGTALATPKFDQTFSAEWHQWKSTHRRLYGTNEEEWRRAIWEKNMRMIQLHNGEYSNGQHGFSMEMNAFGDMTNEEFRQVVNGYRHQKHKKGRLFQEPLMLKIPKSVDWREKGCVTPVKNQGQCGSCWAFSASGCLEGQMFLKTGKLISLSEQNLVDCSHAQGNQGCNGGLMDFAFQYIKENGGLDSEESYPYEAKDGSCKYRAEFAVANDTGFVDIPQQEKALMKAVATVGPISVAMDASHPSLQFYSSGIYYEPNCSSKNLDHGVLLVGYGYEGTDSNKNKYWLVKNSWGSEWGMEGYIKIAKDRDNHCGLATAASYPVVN

[7] = target: T5, Cathepsin B (Homo sapiens, UniProt P07858); assay: Inhibition of human recombinant Cathepsin B assessed as ratio of Kinact/Kiapp using Z-FR-AMC as substrate inubated for 30 mins by fluorometric assay; summary of the method: as §1
[8] = target: T6, Procathepsin L (Mus musculus, UniProt P06797); assay: Inhibition of mouse Cathepsin L assessed as Apparent inhibition constant using Z-FR-AMC as substrate inubated for 30 mins by fluorometric assay; settings: read-out: Ki(app); summary of the method: as §1
T6 sequence (P06797 whole entry): T4 sequence (whole entry)

[9] = target: T1, Procathepsin L; assay: Inhibition of human recombinant Cathepsin L assessed as Apparent inhibition constant using Z-FR-AMC as substrate […] by fluorometric assay; settings: read-out: Ki(app)
Target sequence in this assay (P07711 whole entry): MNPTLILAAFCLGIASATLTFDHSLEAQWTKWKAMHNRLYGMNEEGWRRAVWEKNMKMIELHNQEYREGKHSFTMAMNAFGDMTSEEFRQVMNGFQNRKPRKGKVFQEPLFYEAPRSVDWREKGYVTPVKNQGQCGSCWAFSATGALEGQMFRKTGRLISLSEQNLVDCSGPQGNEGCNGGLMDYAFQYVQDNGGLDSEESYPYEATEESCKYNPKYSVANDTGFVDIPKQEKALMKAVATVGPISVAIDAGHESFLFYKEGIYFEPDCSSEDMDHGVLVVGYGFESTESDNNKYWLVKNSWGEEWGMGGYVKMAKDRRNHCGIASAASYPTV

[10] = target: T5, Cathepsin B; assay: Inhibition of human recombinant Cathepsin B assessed remaining activity using Z-FR-AMC as substrate incubated for 30 mins by fluorometric assay; summary of the method: as §2
[11] = target: T4, Procathepsin L (Mus musculus); assay: Inhibition of mouse Cathepsin L assessed as ratio of Kinact/Kiapp using Z-FR-AMC as substrate inubated for 30 mins by fluorometric assay; summary of the method: as §1
[12] = target: T1, Procathepsin L; assay: Inhibition of human recombinant Cathepsin L assessed as ratio of Kinact/Kiapp using Z-FR-AMC as substrate inubated for 30 mins by fluorometric assay
Target sequence in this assay (P07711 114-333 limits assumed): as the sequence (P07711 114-333 limits assumed) above

[13] = target: T5, Cathepsin B; assay: Inhibition of human recombinant Cathepsin B assessed as Kinact using Z-FR-AMC as substrate inubated for 30 mins by fluorometric assay
[14] = target: T5, Cathepsin B; assay: Inhibition of human recombinant Cathepsin B assessed as Apparent inhibition constant using Z-FR-AMC as substrate inubated for 30 mins by fluorometric assay; settings: read-out: Ki(app); summary of the method: as §1
[15] = system: Vero C1008; assay: Cytotoxicity against cells African green monkey Vero E6 cells incubated for 24 to 72 hrs by alamar blue assay; format: toxicity, cell-based; settings: chlorocebus sabaeus, time 24-72 hrs
Summary of the method: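 VeroE6 cells in DMEM with 10% FCS were seeded at 5 × 10^4 per well. After adherence, cells were given varying compound concentrations for 24 or 72 h at 37 °C, 5% CO2. Alamar Blue HS was added for a further 2–4 h. Viability was read as fluorescence at ex/em 560/590 nm.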

[16] = system: SARS-CoV-2; assay: Synergistic antiviral activity against SARS-CoV-2 infected in human HEK293 cells expressing TMPRSS2 as inhibition of viral entry in presence of Na-famostat mesylate; format: functional, organism-based; settings: Severe acute respiratory syndrome coronavirus 2
[17] = system: SARS-CoV-2; assay: Antiviral activity against SARS-CoV-2 infected in Vero E6 cells assessed as inhibition of viral entry at 0.5 uM and measured after 24 hrs post infection by Alexa Fluor 488 and Hoechst dye based fluorescence microscopy; format: functional, organism-based; settings: Severe acute respiratory syndrome coronavirus 2
[18] = target: T5, Cathepsin B; assay: Inhibition of recombinant human Cathepsin B expressed in huamn A549 using Z-Phe-Arg-AMC as substrate incubated for 30 mins by fluorometric assay
Summary of the method: (§3)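 VeroE6 or A549 cells were lysed by sonication in 50 mM MES pH 6.0 with AEBSF, pepstatin A, EDTA and DTT; protein was quantified by BCA. An equal volume of 50 μM Z-Phe-Arg-AMC was then added. Activity was normalized to 0.2% DMSO wells.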

[19] = system: SARS-CoV-2; assay: Antiviral activity against SARS-CoV-2 infected in African green monkey Vero E6 cells assessed as inhibition of viral entry at 0.5 uM pretreated for 30 mins with cells followed by viral infection and measured after 24 hrs post infection by Alexa Fluor 488 and Hoechst dye based fluorescence microscopy; format: functional, organism-based; settings: Severe acute respiratory syndrome coronavirus 2
[20] = target: T1, Procathepsin L; assay: Inhibition of recombinant human Cathepsin L in African green monkey Vero E6 at 20 uM using Z-Phe-Arg-AMC as substrate for 30 mins by fluorometric assay; format: cell-based; summary of the method: as §3
Target sequence in this assay (P07711 114-333 limits assumed): as above

[21] = system: SARS-CoV-2; assay: Antiviral activity against SARS-CoV-2 infected in human HEK293 cells expressing TMPRSS2 as inhibition of viral entry; format: functional, organism-based; settings: Severe acute respiratory syndrome coronavirus 2
[22] = system: SARS-CoV-2; assay: Anti viral activity against SARS-CoV-2 infected in African green monkey veroE6 assessed as reduction in viral load; format: functional, Severe acute respiratory syndrome coronavirus 2, Vero E6
[23] = target: T1, Procathepsin L; assay: Binding affinity to Cathepsin L in African green monkey VeroE6 cell lysates assessed as covalent adducts by quantitative mass spectrometry; format: subcellular; settings: Vero E6
Summary of the method: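 VeroE6 cells at 80–90% confluence were treated with 10 μM compound for 1 h in triplicate, washed with DPBS, and lysed in 4% sodium deoxycholate buffer. Lysates were digested to peptides and analysed by nanoflow LC-MS/MS. Covalent CatL adducts were identified by targeted MS/MS at 1% FDR.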
Target sequence in this assay (P07711 114-333 limits assumed): as above

[24] = system: SARS-CoV-2; assay: Antiviral activity against SARS-CoV-2 infected in human MRC5 cells expressing ACE2/TMPRSS2 assessed as inhibition of viral entry at 32 uM; format: functional, organism-based; settings: Severe acute respiratory syndrome coronavirus 2
[25] = target: T5, Cathepsin B; assay: Inhibition of recombinant human Cathepsin B in African green monkey Vero E6 using Z-Phe-Arg-AMC as substrate for 30 mins by fluorometric assay; format: cell-based; summary of the method: as §3
[26] = target: T1, Procathepsin L; assay: Inhibition of human recombinant Cathepsin L assessed enzyme activity using Z-FR-AMC as substrate at 416 nM incubated for 30 mins by fluorometric assay
Summary of the method: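 Recombinant human CatL at 50 pM was incubated with 416 nM compound for […] at 25 °C in 50 mM Na acetate pH 5.5, 5 mM DTT, 0.01% BSA, 1 mM EDTA. An equal volume of 5 μM Z-FR-AMC was then added. Fluorescence was read at 360/460 nm in triplicate wells and normalized to DMSO vehicle wells.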
Target sequence in this assay (P07711 114-333 limits assumed): as above

Chain of Cathepsin S (P25774 whole entry): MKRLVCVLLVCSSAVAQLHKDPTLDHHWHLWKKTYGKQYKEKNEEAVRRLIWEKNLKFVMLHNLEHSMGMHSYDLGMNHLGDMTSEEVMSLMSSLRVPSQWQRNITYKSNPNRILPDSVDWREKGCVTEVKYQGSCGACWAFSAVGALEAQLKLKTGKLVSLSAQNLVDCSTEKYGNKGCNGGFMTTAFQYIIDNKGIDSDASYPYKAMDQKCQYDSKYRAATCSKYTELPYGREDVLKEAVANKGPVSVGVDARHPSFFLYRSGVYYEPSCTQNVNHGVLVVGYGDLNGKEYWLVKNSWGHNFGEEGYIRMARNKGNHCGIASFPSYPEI

Structure (SMILES) | Kinact [1] | IC50 [2] [nM] | IC50 [3] [nM] | IC50 [4] [nM] | EC50 [5] [nM] | Kinact [6] | Ratio [7] | Ki [8] [nM] | Ki [9] [nM] | IC50 [10] [nM] | Ratio [11] | Ratio [12] | Kinact [13] | Ki [14] [nM] | CC50 [15] [nM] | Activity [24] | also measured
COC1=CC(=O)N(C(=O)/C=C/[C@H](C)NC(=O)[C@H](CC(C)C)NC(=O)[C@H](CC2CCCCC2)NC(=O)C2CCN(C)CC2)[C@H]1Cc1c[nH]c2ccccc12 | 3.47 10^-3/s | 0.623 | 20.6 | 0.304 | 6070 | 8.56 10^-3/s | 2.43 10^4/s/M | 29.3 | 18 | 0.278 | 2.92 10^5/s/M | 1.93 10^5/s/M | 2.09 10^-2/s | 861 | > 100000 |  | 
COC1=CC(=O)N(C(=O)/C=C/[C@H](C)NC(=O)[C@H](CC(C)C)NC(=O)[C@H](CC(C)C)NC(=O)C2CCN(C)CC2)[C@H]1Cc1c[nH]c2ccccc12 | 8.34 10^-3/s | 17.9 | 63.2 | 0.0149 | > 5000 | 3.19 10^-3/s | 1.99 10^4/s/M | 3.95 |  | 0.416 | 8.06 10^5/s/M | 2.9 10^5/s/M | 1.7 10^-2/s | 854 | > 100000 |  | 
CC[C@H](C)[C@@H](C(=O)O[C@@H](CC(C)C)C(=O)N[C@@H](CC(C)C)C(=O)N[C@@H](C)/C=C/C(=O)N1C(=O)C=C(OC)[C@@H]1C)N(C)C [GALLINAMIDE A] | 4.75 10^-3/s | 79.6 | 697 | 0.367 | 28 | 5.69 10^-3/s |  | 5.29 | 7.95 | 7.34 | 1.07 10^6/s/M |  | 6.27 10^-4/s | 117 | > 100000 | Active | Activity [16]: Active; Activity [17]: Active; inhibition [18]: Active; Activity [19]: Active; inhibition [20]: Active; Activity [21]: Active; IC90 [22]: 88 nM; Activity [23]: Active; inhibition [25]: Active
COC1=CC(=O)N(C(=O)/C=C/[C@H](C)NC(=O)[C@H](CC(C)C)NC(=O)[C@H](Cc2ccccc2)NC(=O)[C@H](CC(C)C)N(C)C)[C@H]1Cc1c[nH]c2ccccc12 |  |  |  |  |  |  |  |  |  |  |  |  |  |  |  |  | inhibition [26]: 90%
COC1=CC(=O)N(C(=O)/C=C/[C@H](C)NC(=O)[C@H](CCc2ccccc2)NC(=O)[C@H](CC2CCCCC2)NC(=O)[C@H](C(C)C)N(C)C)[C@H]1Cc1c[nH]c2ccccc12 | 5.87 10^-3/s | 219 | 186 | 60.3 | 168 | 2.24 10^-3/s | 9.65 10^3/s/M | 16.5 |  | 47.6 | 1.36 10^5/s/M | 1.89 10^5/s/M | 3.35 10^-3/s | 347 | > 100000 | Active | 
COC1=CC(=O)N(C(=O)/C=C/[C@H](CCc2ccccc2)NC(=O)[C@H](CC(C)C)NC(=O)[C@H](CC(C)C)NC(=O)[C@H](C(C)C)N(C)C)[C@H]1Cc1c[nH]c2ccccc12 | 9.85 10^-3/s | 1.5 | 419 | 0.224 | 920 | 9.6 10^-3/s | 7.94 10^3/s/M | 4.15 | 11.8 | 0.149 | 2.31 10^6/s/M | 8.35 10^5/s/M | 1.89 10^-3/s | 238 | > 100000 |  | 
